Data published in ChEMBL document CHEMBL2375270, “Structure-based design, SAR analysis and antitumor activity of PI3K/mTOR dual inhibitors from 4-methylpyridopyrimidinone series” (Bioorg Med Chem Lett, 2013).

Tested on: not listed separately
Experiment: Oral bioavailability in rat
Assay type: ADME, organism-based
Settings: in vivo; call rule not given here

Work on `COc1ncc(-c2cc3c(C)nc(N)nc3n([C@H]3CC[C@H](OCO)CC3)c2=O)cc1F` yielded a bioavailability of 79%.

Tested on: not listed separately
Experiment: Volume of distribution at steady state in rat
Assay type: ADME, organism-based
Settings: in vivo, read-out: Vdss

With `COc1ncc(-c2cc3c(C)nc(N)nc3n([C@H]3CC[C@H](OCO)CC3)c2=O)cc1F` the Vd was 4.08 L/kg.

Tested on: not listed separately
Experiment: Toxicity against nu/nu mouse
Assay type: organism-based
Settings: in vivo
Outline: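 Tolerability assessed in mice bearing U87 xenografts during tumour growth inhibition studies. Groups received vehicle or 1, 3 or 10 mg/kg. Plasma free drug levels and AKT phosphorylation were sampled at 1 h and 24 h in the top-dose group.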

`COc1ncc(-c2cc3c(C)nc(N)nc3n([C@H]3CC[C@H](OCO)CC3)c2=O)cc1F` gave an MTD of 10 mg/kg.

Tested on: Plasma
Experiment: Drug metabolism in human plasma assessed as formation of 2-((trans)-4-(2-amino-6-(6-methoxypyridin-3-yl)-4-methyl-7-oxopyrido[2,3-d]pyrimidin-8(7H)-yl)cyclohexyloxy)acetic acid at 8 mg, po qd for 21 days by HPLC analysis
Assay type: ADME, organism-based
Settings: in vivo, 504 h
Outline: (§1)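 Human plasma came from patients given 8 mg once daily in a clinical dose-escalation study. Metabolites were profiled from the total ion chromatogram. Peaks were assigned by retention time and molecular ion (m/z) against reference standards and parent drug.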

In the case of `COc1ccc(-c2cc3c(C)nc(N)nc3n([C@H]3CC[C@H](OCCO)CC3)c2=O)cn1` [PF-04691502], the Drug metabolism is reported as “Active”.

Tested on: Plasma
Experiment: Drug metabolism in human plasma assessed as formation of glucuronide conjugate at 8 mg, po qd for 21 days by HPLC analysis
Assay type: ADME, organism-based
Settings: in vivo, 504 h
Outline: as §1

For `COc1ccc(-c2cc3c(C)nc(N)nc3n([C@H]3CC[C@H](OCCO)CC3)c2=O)cn1` [PF-04691502], the Drug metabolism was “Active”.

Tested on: not listed separately
Experiment: Permeability across dog RRCK cells
Assay type: ADME, cell-based, Canis lupus familiaris, MDCKII-LE
Settings: MDCK, read-out: permeability

In order of rising Papp:
1. Cc1nc(N)nc2c1cc(-c1cn[nH]c1)c(=O)n2[C@H]1CC[C@@H](OCC(N)=O)CC1  0.151 ×10⁻⁶ cm/s
2. COc1ccc(-c2cc3c(C)nc(N)nc3n([C@H]3CC[C@H](OCC(=O)O)CC3)c2=O)cn1  0.295 ×10⁻⁶ cm/s
3. Cc1nc(N)nc2c1cc(-c1cnc3ccccc3c1)c(=O)n2[C@H]1CC[C@@H](OCC(N)=O)CC1  4.57 ×10⁻⁶ cm/s
4. COc1ccc(-c2cc3c(C)nc(N)nc3n([C@H]3CC[C@H](OCC(N)=O)CC3)c2=O)cn1  4.58 ×10⁻⁶ cm/s
5. Cc1nc(N)nc2c1cc(-c1cnc3ccccc3c1)c(=O)n2[C@H]1CC[C@H](OCC(N)=O)CC1  9.02 ×10⁻⁶ cm/s
6. Cc1nc(N)nc2c1cc(-c1cn[nH]c1)c(=O)n2[C@H]1CC[C@@H](OCO)CC1  12.6 ×10⁻⁶ cm/s
7. Cc1nc(N)nc2c1cc(-c1cnc3ccccc3c1)c(=O)n2[C@H]1CC[C@H](OCO)CC1  19.7 ×10⁻⁶ cm/s
8. COc1ncc(-c2cc3c(C)nc(N)nc3n([C@H]3CC[C@H](OCO)CC3)c2=O)cn1  21.3 ×10⁻⁶ cm/s
9. Cc1nc(N)nc2c1cc(-c1cnn(C)c1)c(=O)n2[C@H]1CC[C@@H](OCO)CC1  23.3 ×10⁻⁶ cm/s
10. COc1ncc(-c2cc3c(C)nc(N)nc3n([C@H]3CC[C@H](OCC(N)=O)CC3)c2=O)cc1F  26.2 ×10⁻⁶ cm/s
11. COc1ncc(-c2cc3c(C)nc(N)nc3n([C@H]3CC[C@@H](OCC(N)=O)CC3)c2=O)cc1F  26.2 ×10⁻⁶ cm/s
12. COc1ncc(-c2cc3c(C)nc(N)nc3n([C@H]3CC[C@H](OCC(N)=O)CC3)c2=O)cn1  29.8 ×10⁻⁶ cm/s
13. COc1ncc(-c2cc3c(C)nc(N)nc3n([C@H]3CC[C@@H](OCC(N)=O)CC3)c2=O)cn1  30.1 ×10⁻⁶ cm/s
14. COc1ccc(-c2cc3c(C)nc(N)nc3n([C@H]3CC[C@@H](OCC(N)=O)CC3)c2=O)cn1  30.3 ×10⁻⁶ cm/s
15. Cc1nc(N)nc2c1cc(-c1cnc3ccccc3c1)c(=O)n2[C@H]1CC[C@@H](OCO)CC1  41.6 ×10⁻⁶ cm/s
